According to ChEMBL document CHEMBL5058577, “EUbOPEN Chemogenomics Library 2 (Multiplex)” (2022):

Test system: U2OS
Assay: Multiplex assay against U2OS
Assay type: toxicity, cell-based
Conditions: human
Procedure, shortened: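 Four dyes were applied at seeding to live cells: Hoechst33342, BioTracker Green Microtubule Cytoskeleton Dye, MitoTracker Red and Annexin V Alexa Fluor 680. Imaging after compound addition used a CQ1 microscope at 37°C and 5% CO2. CellPathfinder machine-learning gating then sorted cells into Hoechst high-intensity objects or normal cells, normal cells into healthy, pyknosed or fragmented nuclei, and pyknosed cells into mitotic or apoptotic, with tubulin, mitochondrial-mass and membrane-permeability phenotypes given as per cents of healthy-nucleus cells.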

[1] = 12 h, 1 µM, compound concentration 1 uM, replicate 1
[2] = 12 h, 1 µM, compound concentration 1 uM, replicate 2
[3] = 12 h, 10 µM, compound concentration 10 uM, replicate 1
[4] = 12 h, 10 µM, compound concentration 10 uM, replicate 2
[5] = 24 h, 1 µM, compound concentration 1 uM, replicate 1
[6] = 24 h, 1 µM, compound concentration 1 uM, replicate 2
[7] = 24 h, 10 µM, compound concentration 10 uM, replicate 1
[8] = 24 h, 10 µM, compound concentration 10 uM, replicate 2
[9] = 48 h, 1 µM, compound concentration 1 uM, replicate 1
[10] = 48 h, 1 µM, compound concentration 1 uM, replicate 2
[11] = 48 h, 10 µM, compound concentration 10 uM, replicate 1
[12] = 48 h, 10 µM, compound concentration 10 uM, replicate 2

Cl.Cl.OCCOCCN1CCN(C(c2ccccc2)c2ccc(Cl)cc2)CC1 (stereo not given) [HYDROXYZINE HYDROCHLORIDE]
Population Apoptotic (%) [1]: 60%
Population Fragmented Nuclei (%) [1]: 29%
Population Healthy Nuclei (%) [1]: 61%
Population Hoechst High Intensity Objects (%) [1]: 0%
Population Membrane Permeable-Phenotype (%) [1]: 11%
Population Mitochondria Different-Phenotype (%) [1]: 4%
Population Mitotic Cells (%) [1]: 40%
Population Normal (%) [1]: 99%
Population Pyknosed Nuclei (%) [1]: 9%
Population Tubulin-Different-Phenotype (%) [1]: 7%
Total Cell Count [1]: 208
Population Apoptotic (%) [2]: 80%
Population Fragmented Nuclei (%) [2]: 13%
Population Healthy Nuclei (%) [2]: 78%
Population Hoechst High Intensity Objects (%) [2]: 1%
Population Membrane Permeable-Phenotype (%) [2]: 9%
Population Mitochondria Different-Phenotype (%) [2]: 6%
Population Mitotic Cells (%) [2]: 20%
Population Normal (%) [2]: 98%
Population Pyknosed Nuclei (%) [2]: 7%
Population Tubulin-Different-Phenotype (%) [2]: 8%
Total Cell Count [2]: 139
Population Apoptotic (%) [3]: 58%
Population Fragmented Nuclei (%) [3]: 20%
Population Healthy Nuclei (%) [3]: 66%
Population Hoechst High Intensity Objects (%) [3]: 1%
Population Membrane Permeable-Phenotype (%) [3]: 9%
Population Mitochondria Different-Phenotype (%) [3]: 10%
Population Mitotic Cells (%) [3]: 41%
Population Normal (%) [3]: 98%
Population Pyknosed Nuclei (%) [3]: 13%
Population Tubulin-Different-Phenotype (%) [3]: 6%
Total Cell Count [3]: 316
Population Apoptotic (%) [4]: 88%
Population Fragmented Nuclei (%) [4]: 26%
Population Hoechst High Intensity Objects (%) [4]: 2%
Population Membrane Permeable-Phenotype (%) [4]: 5%
Population Mitochondria Different-Phenotype (%) [4]: 7%
Population Mitotic Cells (%) [4]: 11%
Population Normal (%) [4]: 97%
Population Pyknosed Nuclei (%) [4]: 6%
Population Tubulin-Different-Phenotype (%) [4]: 7%
Total Cell Count [4]: 141
Population Apoptotic (%) [5]: 96%
Population Fragmented Nuclei (%) [5]: 25%
Population Healthy Nuclei (%) [5]: 63%
Population Hoechst High Intensity Objects (%) [5]: 1%
Population Membrane Permeable-Phenotype (%) [5]: 8%
Population Mitochondria Different-Phenotype (%) [5]: 4%
Population Mitotic Cells (%) [5]: 4%
Population Normal (%) [5]: 98%
Population Pyknosed Nuclei (%) [5]: 10%
Population Tubulin-Different-Phenotype (%) [5]: 7%
Total Cell Count [5]: 232
Population Apoptotic (%) [6]: 77%
Population Fragmented Nuclei (%) [6]: 9%
Population Healthy Nuclei (%) [6]: 77%
Population Hoechst High Intensity Objects (%) [6]: 2%
Population Membrane Permeable-Phenotype (%) [6]: 5%
Population Mitochondria Different-Phenotype (%) [6]: 1%
Population Mitotic Cells (%) [6]: 22%
Population Normal (%) [6]: 97%
Population Pyknosed Nuclei (%) [6]: 12%
Population Tubulin-Different-Phenotype (%) [6]: 1%
Total Cell Count [6]: 148
Population Apoptotic (%) [7]: 73%
Population Fragmented Nuclei (%) [7]: 23%
Population Healthy Nuclei (%) [7]: 63%
Population Hoechst High Intensity Objects (%) [7]: 2%
Population Membrane Permeable-Phenotype (%) [7]: 10%
Population Mitochondria Different-Phenotype (%) [7]: 8%
Population Mitotic Cells (%) [7]: 26%
Population Normal (%) [7]: 97%
Population Pyknosed Nuclei (%) [7]: 12%
Population Tubulin-Different-Phenotype (%) [7]: 4%
Total Cell Count [7]: 359
Population Apoptotic (%) [8]: 61%
Population Fragmented Nuclei (%) [8]: 31%
Population Healthy Nuclei (%) [8]: 60%
Population Membrane Permeable-Phenotype (%) [8]: 12%
Population Mitochondria Different-Phenotype (%) [8]: 13%
Population Mitotic Cells (%) [8]: 38%
Population Pyknosed Nuclei (%) [8]: 7%
Population Tubulin-Different-Phenotype (%) [8]: 9%
Total Cell Count [8]: 168
Population Apoptotic (%) [9]: 89%
Population Fragmented Nuclei (%) [9]: 24%
Population Healthy Nuclei (%) [9]: 62%
Population Hoechst High Intensity Objects (%) [9]: 2%
Population Membrane Permeable-Phenotype (%) [9]: 4%
Population Mitochondria Different-Phenotype (%) [9]: 3%
Population Mitotic Cells (%) [9]: 10%
Population Normal (%) [9]: 97%
Population Pyknosed Nuclei (%) [9]: 13%
Population Tubulin-Different-Phenotype (%) [9]: 4%
Total Cell Count [9]: 300
Population Apoptotic (%) [10]: 90%
Population Fragmented Nuclei (%) [10]: 14%
Population Healthy Nuclei (%) [10]: 76%
Population Membrane Permeable-Phenotype (%) [10]: 5%
Population Pyknosed Nuclei (%) [10]: 8%
Population Tubulin-Different-Phenotype (%) [10]: 0%
Total Cell Count [10]: 230
Population Apoptotic (%) [11]: 83%
Population Fragmented Nuclei (%) [11]: 17%
Population Healthy Nuclei (%) [11]: 68%
Population Hoechst High Intensity Objects (%) [11]: 2%
Population Membrane Permeable-Phenotype (%) [11]: 8%
Population Mitochondria Different-Phenotype (%) [11]: 6%
Population Mitotic Cells (%) [11]: 16%
Population Normal (%) [11]: 97%
Population Pyknosed Nuclei (%) [11]: 13%
Population Tubulin-Different-Phenotype (%) [11]: 4%
Total Cell Count [11]: 456
Population Fragmented Nuclei (%) [12]: 27%
Population Healthy Nuclei (%) [12]: 64%
Population Hoechst High Intensity Objects (%) [12]: 5%
Population Membrane Permeable-Phenotype (%) [12]: 10%
Population Mitochondria Different-Phenotype (%) [12]: 5%
Population Normal (%) [12]: 94%
Population Pyknosed Nuclei (%) [12]: 8%
Population Tubulin-Different-Phenotype (%) [12]: 5%
Total Cell Count [12]: 231

COc1ccc2[nH]c(I)c(CCNC(C)=O)c2c1 [IODOMELATONIN]
Population Apoptotic (%) [1]: 68%
Population Fragmented Nuclei (%) [1]: 19%
Population Healthy Nuclei (%) [1]: 74%
Population Hoechst High Intensity Objects (%) [1]: 2%
Population Membrane Permeable-Phenotype (%) [1]: 4%
Population Mitochondria Different-Phenotype (%) [1]: 3%
Population Mitotic Cells (%) [1]: 31%
Population Normal (%) [1]: 97%
Population Pyknosed Nuclei (%) [1]: 5%
Population Tubulin-Different-Phenotype (%) [1]: 1%
Total Cell Count [1]: 282
Population Apoptotic (%) [2]: 37%
Population Fragmented Nuclei (%) [2]: 11%
Population Healthy Nuclei (%) [2]: 83%
Population Hoechst High Intensity Objects (%) [2]: 0%
Population Membrane Permeable-Phenotype (%) [2]: 5%
Population Mitochondria Different-Phenotype (%) [2]: 1%
Population Mitotic Cells (%) [2]: 62%
Population Normal (%) [2]: 99%
Population Tubulin-Different-Phenotype (%) [2]: 2%
Total Cell Count [2]: 156
Population Apoptotic (%) [3]: 77%
Population Fragmented Nuclei (%) [3]: 25%
Population Healthy Nuclei (%) [3]: 64%
Population Hoechst High Intensity Objects (%) [3]: 3%
Population Membrane Permeable-Phenotype (%) [3]: 2%
Population Mitochondria Different-Phenotype (%) [3]: 1%
Population Mitotic Cells (%) [3]: 22%
Population Normal (%) [3]: 96%
Population Pyknosed Nuclei (%) [3]: 9%
Population Tubulin-Different-Phenotype (%) [3]: 1%
Total Cell Count [3]: 231
Population Apoptotic (%) [4]: 80%
Population Fragmented Nuclei (%) [4]: 41%
Population Healthy Nuclei (%) [4]: 54%
Population Hoechst High Intensity Objects (%) [4]: 0%
Population Membrane Permeable-Phenotype (%) [4]: 10%
Population Mitochondria Different-Phenotype (%) [4]: 6%
Population Mitotic Cells (%) [4]: 20%
Population Normal (%) [4]: 99%
Population Pyknosed Nuclei (%) [4]: 3%
Population Tubulin-Different-Phenotype (%) [4]: 2%
Total Cell Count [4]: 134
Population Apoptotic (%) [5]: 86%
Population Fragmented Nuclei (%) [5]: 16%
Population Healthy Nuclei (%) [5]: 75%
Population Hoechst High Intensity Objects (%) [5]: 1%
Population Membrane Permeable-Phenotype (%) [5]: 3%
Population Mitochondria Different-Phenotype (%) [5]: 1%
Population Mitotic Cells (%) [5]: 13%
Population Normal (%) [5]: 98%
Population Pyknosed Nuclei (%) [5]: 8%
Population Tubulin-Different-Phenotype (%) [5]: 2%
Total Cell Count [5]: 354
Population Apoptotic (%) [6]: 80%
Population Fragmented Nuclei (%) [6]: 15%
Population Healthy Nuclei (%) [6]: 78%
Population Membrane Permeable-Phenotype (%) [6]: 8%
Population Mitochondria Different-Phenotype (%) [6]: 0%
Population Mitotic Cells (%) [6]: 20%
Population Pyknosed Nuclei (%) [6]: 5%
Total Cell Count [6]: 179
Population Apoptotic (%) [7]: 95%
Population Fragmented Nuclei (%) [7]: 25%
Population Healthy Nuclei (%) [7]: 66%
Population Hoechst High Intensity Objects (%) [7]: 1%
Population Membrane Permeable-Phenotype (%) [7]: 4%
Population Mitochondria Different-Phenotype (%) [7]: 1%
Population Mitotic Cells (%) [7]: 4%
Population Normal (%) [7]: 98%
Population Pyknosed Nuclei (%) [7]: 8%
Population Tubulin-Different-Phenotype (%) [7]: 1%
Total Cell Count [7]: 273
Population Apoptotic (%) [8]: 88%
Population Fragmented Nuclei (%) [8]: 34%
Population Healthy Nuclei (%) [8]: 59%
Population Membrane Permeable-Phenotype (%) [8]: 7%
Population Mitochondria Different-Phenotype (%) [8]: 5%
Population Mitotic Cells (%) [8]: 11%
Population Pyknosed Nuclei (%) [8]: 5%
Population Tubulin-Different-Phenotype (%) [8]: 2%
Total Cell Count [8]: 153
Population Apoptotic (%) [9]: 92%
Population Fragmented Nuclei (%) [9]: 12%
Population Healthy Nuclei (%) [9]: 79%
Population Hoechst High Intensity Objects (%) [9]: 1%
Population Membrane Permeable-Phenotype (%) [9]: 5%
Population Mitochondria Different-Phenotype (%) [9]: 2%
Population Mitotic Cells (%) [9]: 7%
Population Normal (%) [9]: 98%
Population Pyknosed Nuclei (%) [9]: 7%
Population Tubulin-Different-Phenotype (%) [9]: 3%
Total Cell Count [9]: 509
Population Apoptotic (%) [10]: 86%
Population Fragmented Nuclei (%) [10]: 13%
Population Healthy Nuclei (%) [10]: 81%
Population Membrane Permeable-Phenotype (%) [10]: 4%
Population Mitotic Cells (%) [10]: 13%
Population Pyknosed Nuclei (%) [10]: 5%
Total Cell Count [10]: 284
Population Apoptotic (%) [11]: 97%
Population Fragmented Nuclei (%) [11]: 21%
Population Healthy Nuclei (%) [11]: 68%
Population Hoechst High Intensity Objects (%) [11]: 2%
Population Membrane Permeable-Phenotype (%) [11]: 5%
Population Mitochondria Different-Phenotype (%) [11]: 0%
Population Mitotic Cells (%) [11]: 2%
Population Normal (%) [11]: 97%
Population Pyknosed Nuclei (%) [11]: 9%
Population Tubulin-Different-Phenotype (%) [11]: 2%
Total Cell Count [11]: 373
Population Apoptotic (%) [12]: 100%
Population Fragmented Nuclei (%) [12]: 29%
Population Healthy Nuclei (%) [12]: 65%
Population Hoechst High Intensity Objects (%) [12]: 0%
Population Membrane Permeable-Phenotype (%) [12]: 7%
Population Mitochondria Different-Phenotype (%) [12]: 5%
Population Mitotic Cells (%) [12]: 0%
Population Normal (%) [12]: 99%
Population Pyknosed Nuclei (%) [12]: 5%
Population Tubulin-Different-Phenotype (%) [12]: 4%
Total Cell Count [12]: 209
